Screens deposited in PubChem by several laboratories.
An excerpt weighted towards active compounds, which were near 3.9% of everything screened.
AHR act: activates the human aryl hydrocarbon receptor | activation, % at 5 µM | AID 2796 | AHR-responsive luciferase reporter cells, luminescence | P35869 | 2.5% of 320,000 active; in the data active = activation above about 47%;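 also: 0% = vehicle wells and 100% = reference agonist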
HIF activator: HIF pathway transcriptional activation | U2OS HRE-luciferase reporter, luminescence; normalized: DMSO 0%, desferrioxamine 100% | activation, % at 7.5 µM (by protocol) | 0.32% of 300,000 active;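 active = mean activation of at least 10% of the iron chelator positive control signal, with at least half of replicates also reaching 10%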
ABCB6 inh 2: human ABCB6 transporter inhibition. Q9NP58. K562-ABCB6 porphyrin accumulation, flow cytometry, 1 h; stronger effect = lower value. fluorescence ratio to DMSO, % at 10 µM. 0.19% of 360,000 active;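 active = fluorescence ratio to DMSO below 75%, the collection mean minus 3 SD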;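 also: signal is porphyrin accumulated inside mitochondria; 100% equals median channel fluorescence of DMSO control wells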
SR-BI DiI-HDL act: SR-BI HDL lipid transfer activation; CHO ldlA[mSR-BI] cells, DiI-HDL uptake fluorescence, 3 h; 100 = double the neutral-control signal; activation, % at 12.5 µM; 0.096% of 320,000 active; AID 504775;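 active = mean replicate activation of at least 60% and every replicate at or above 60%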;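 also: 0% = median plate neutral-control signal and 100% = twice that signal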
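Material: SR-BI-overexpressing, LDLR-lacking CHO cells | Dosing: Single compound concentration, delivered by pin transfer | Probe or stimulus: Labelled HDL, 10 µg/mL | Signal: Bottom-read cell fluorescence after medium removal, ex 550/em 595 nm | Schedule: 3 h, 37 °C | Evaluation: HDL uptake via cellular fluorescence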
GAA850 FXN act: frataxin GAA850 promoter activation; HEK293 lucGAA850 FXN promoter luciferase reporter, 24 h; percent of 10 µM SAHA response; activation, % at 6 µM; 0.56% of 360,000 active; AID 540364;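 active = activation above the average of all compounds screened plus 3 SD, cutoff fixed separately per campaign, cut at about 7.5% in these data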;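 also: 0% = DMSO wells and 100% = 10 µM SAHA wells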
SR-BI DiI inh: mouse SR-BI HDL lipid transfer inhibition; Q61009; ldlA[mSR-BI] CHO cells, DiI-HDL uptake fluorescence, 3 h; inhibition, % at 12.5 µM; 0.96% of 320,000 active; AID 488896;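 active = mean replicate inhibition of at least 70% and a set share of replicates each scoring 70 or more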;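 also: 0% = median of neutral control wells and 100% = median of positive control wells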
Target sequence (Q61009 whole entry, looked up): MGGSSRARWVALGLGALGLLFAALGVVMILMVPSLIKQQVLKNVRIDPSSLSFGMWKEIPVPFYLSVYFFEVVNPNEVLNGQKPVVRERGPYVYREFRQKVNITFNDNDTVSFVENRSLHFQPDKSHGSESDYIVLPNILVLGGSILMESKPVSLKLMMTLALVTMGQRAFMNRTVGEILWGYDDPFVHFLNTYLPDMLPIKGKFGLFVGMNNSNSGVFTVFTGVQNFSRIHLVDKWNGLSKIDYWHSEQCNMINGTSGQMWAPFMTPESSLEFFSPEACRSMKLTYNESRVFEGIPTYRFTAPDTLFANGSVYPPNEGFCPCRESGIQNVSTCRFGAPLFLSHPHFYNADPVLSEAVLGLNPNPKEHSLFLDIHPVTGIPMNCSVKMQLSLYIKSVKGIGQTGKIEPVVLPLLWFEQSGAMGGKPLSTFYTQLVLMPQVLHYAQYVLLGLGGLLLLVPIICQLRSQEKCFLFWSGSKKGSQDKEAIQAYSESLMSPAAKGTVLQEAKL
ABCB6 inh CP1: inhibitors of human ABC transporter ABCB6 | shares compounds with ABCB6 inh 2 | 700 tested, under 10 active | ratio response (% of DMSO), % at 10 µM | K562-ABCB6 porphyrin accumulation, flow cytometry, 1 h; stronger effect = lower value;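 active = repeat-averaged ratio response below 75% of DMSO, the collection mean minus 3 SD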;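 also: median porphyrin fluorescence at 575 nm with 488 nm excitation from mitochondria; lower ratio means less porphyrin signal so ABCB6 inhibition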
* = called active by the depositor; x = not tested or not shown.

SMILES | AHR act | HIF activator | ABCB6 inh 2 | SR-BI DiI-HDL act | GAA850 FXN act | SR-BI DiI inh | ABCB6 inh CP1
COc1ccc(NC(=O)Cc2ccc(Cl)cc2)cc1NC(=O)c1ccco1 | 8 | 0 | 60* | -13 | -1 | 13 | 96
CC(=O)c1ccc(S(=O)(=O)NCc2cccnc2)cc1 | 2 | -1 | 73* | -3 | 0 | 3 | 98
CCOC(=O)C(C)NC(=O)CCc1nnc2ccc(N3CCC(C)CC3)nn12 (centres undefined) | 0 | 0 | 72* | -2 | 1 | 2 | 99
Cc1ccn2c(C(=O)c3ccc(Cl)cc3)cnc2c1 | 0 | 3 | 95 | -16 | 1 | 16 | x
COCc1nnc(NC(=O)c2c(-c3c(Cl)cccc3Cl)noc2C)s1 | 2 | -37 | 67* | 15 | 1 | -15 | 101
COc1cccc(C(=O)Nc2cc3c(cc2N2CCCC2)n(C)c(=O)n3C)c1 | 13 | -1 | 95 | -3 | 0 | 3 | x
Cc1nc(N2CCN(c3ccccc3)CC2)nc2c1C(=O)CCC2 | -15 | 0 | 55* | -27 | 2 | 27 | 99
Oc1ccccc1-c1cc(-c2ccccc2)no1 | 43 | 2 | 100 | -5 | 5 | 5 | x
O=C(COC(=O)CSc1ccc2ccccc2c1)NCc1ccc2c(c1)OCO2 | -4 | 0 | 65* | 8 | 2 | -8 | 98
COc1ccc(C(=O)N/C(=C\c2cn(C)c3ccccc23)C(=O)NCCCn2ccnc2)cc1OC | 12 | 0 | 96 | -8 | 0 | 8 | x
CC(=O)NN=C1CCC(c2ccccc2)CC1 (centres undefined) | 3 | 1 | 96 | 8 | 0 | -8 | x
COC(=O)N(C)C[C@H]1OCc2cn(nn2)CCCC(=O)N([C@@H](C)CO)C[C@@H]1C | x | x | 100 | x | x | x | x
CCc1nc(SCC(=O)N2CCN(C(=O)c3ccco3)CC2)c2c3c(sc2n1)CCCC3 | 10 | -1 | 28* | -22 | 1 | 22 | 98
O=C(CSc1nc2ccccc2c(=O)n1CC1CCCO1)NCc1ccc2c(c1)OCO2 (centres undefined) | 26 | -39 | 98 | 14 | 0 | -14 | x
CCn1c(SCC(=O)c2ccccc2)nnc1-c1cccnc1 | 14 | 1 | 71* | 21 | 2 | -21 | 101
Cc1ccc(NC(=O)/C=C/c2ccco2)cc1S(=O)(=O)N1CCCCCC1 | 5 | 0 | 114 | -68 | 2 | 68 | x
CCC(C)c1c(O)nc(SCC(=O)N2CCOCC2)[nH]c1=O (centres undefined) | -5 | 0 | 107 | 1 | 2 | -1 | x
COC(=O)COc1cccc(NC(=O)c2ccccc2)c1 | 1 | 0 | 74* | 2 | 3 | -2 | 100
COC(=O)c1ccc(NC(=O)COc2ccc(S(=O)(=O)N3CCCCC3)cc2)cc1 | -4 | 0 | 70* | -23 | 2 | 23 | 97
COc1ccc(OC)c(S(=O)(=O)N2CCC(C(=O)NCc3ccccn3)CC2)c1 | 0 | 0 | 73* | x | 1 | x | 96
CC1(C(=O)NS(=O)(=O)c2ccc(C#N)cc2)CCN1C(=O)C1(c2ccccc2)CCCC1 (centres undefined) | x | x | 101 | x | -1 | x | 100
COc1ccc(S(=O)(=O)N2CCCC2)cc1C(=O)N1CCCCC1 | -3 | 0 | 103 | 25 | 3 | -25 | x
O=C(OCc1ccccn1)c1ccc(COc2ccc3ccccc3c2)o1 | 17 | 2 | 93 | x | 6 | x | x
Cc1cc(C)c(C#N)c(N2CCN(Cc3ccccc3)CC2)n1 | -3 | -1 | 47* | 22 | -3 | -22 | 99
COc1ccc(C(C)(NC(C)=O)c2nc(-c3cccc(C#N)c3)cs2)cc1 (centres undefined) | x | x | 99 | x | 0 | x | x
SMILES | AHR act | HIF activator | ABCB6 inh 2 | SR-BI DiI-HDL act | GAA850 FXN act | SR-BI DiI inh | ABCB6 inh CP1
CC1(C(=O)NS(=O)(=O)c2ccccc2)CCN1C(=O)C1(c2ccc(Cl)cc2)CC1 (centres undefined) | x | x | 71* | x | -1 | x | 102
Cc1cc(Nc2cccc([N+](=O)[O-])c2)c2ccccc2n1 | 43 | 0 | 110 | -2 | 5 | 2 | x
C/C(=N\Nc1ccc(Cl)c(Cl)c1)c1ccc(-n2ccnc2)cc1 | 23 | 1 | 94 | -58 | 5 | 58 | x
Cc1ccc(S(=O)(=O)N2CCCCC2)cc1NC(=O)Cn1ncc(Cl)c(Cl)c1=O | 1 | x | 110 | 14 | -5 | -14 | x
COc1ccccc1OCc1nnc(SCC(=O)c2cc(Cl)ccc2OC)o1 | 29 | 0 | 68* | -46 | -1 | 46 | 98
COc1ccc2[nH]c(=O)c(CN(CC3CCCO3)C(=O)Nc3ccccc3OC)cc2c1 (centres undefined) | x | 0 | 104 | x | -1 | x | x
CN(C)c1ccc2c(=O)cc[nH]c2c1 | x | x | 98 | x | x | x | x
COc1cc(-c2cc3nc(NCCc4ccc(S(N)(=O)=O)cc4)ccn3n2)cc(OC)c1OC | x | x | 60* | x | -1 | x | 100
S=C1Nc2ccccc2CS1 | x | x | 96 | x | 1 | x | x
CN(Cc1ccccc1)Cc1nc2c(c(=O)n(C)c(=O)n2C)n1Cc1ccc(F)cc1 | 1 | -1 | 63* | -4 | -4 | 4 | 97
Cc1n[nH]c(=S)n1/N=C/c1cccc(OCc2ccccc2)c1 | 13 | 0 | 95 | 5 | 1 | -5 | x
COc1ccccc1Nc1nc(-c2ccccc2)nc2ccccc12 | 32 | 0 | 96 | -56 | -1 | 56 | x
CCN1C(=O)c2ccccc2S(=O)(=O)c2ccc(C(=O)NCCCN(CC(C)C)CC(C)C)cc21 | 6 | 0 | 66* | 8 | 1 | -8 | 101
CC1CCC(C(C)C)C(OC(=O)C[n+]2cc(-c3ccc(Cl)cc3)n3c2CCC3)C1 (centres undefined) | 2 | 0 | 93 | x | 0 | x | x
COC(=O)c1cnn(-c2ccccc2)c1/C=N/NC(=S)Nc1ccc(Cl)cc1 | 2 | -1 | 105 | x | 3 | x | x
COc1ccc(OC)c(NC(=O)C2(C)CCN2Cc2cccc(OC)c2OC)c1 (centres undefined) | x | x | 71* | x | -2 | x | 104
O=C(CCc1ccc(S(=O)(=O)N2CCOCC2)cc1)Oc1ccccc1 | 2 | 0 | 62* | 25 | 1 | -25 | 98
COc1ccc(CNC(=O)c2ccc(=O)oc2)cc1OC | 1 | 0 | 87 | 17 | 2 | -17 | x
COc1cc([C@@H]2CC=C(C(=O)O)[C@H](c3ccc(C)cc3)N2S(=O)(=O)c2ccc(C)cc2)cc(OC)c1OC | 0 | x | 101 | 7 | 0 | -7 | x
CCN(CC)CC#CC(O)(c1ccccc1)c1ccccc1 | 2 | 0 | 104 | 16 | 1 | -16 | x
